# An excerpt weighted towards active compounds, which were near 4.8% of everything screened.
# UCH37 DUB inh: human UCH37 deubiquitinating enzyme inhibition. Q9Y5K5. purified proteasome/UCH37, Ub-AMC cleavage fluorescence. inhibition, % (no concentration beside the values). 330,000 compounds, 0.33% hits;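 active means mean inhibition over replicate wells above about 20%, limit read from the data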;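 further: 0% = compound-free wells with enzyme and 100% = wells lacking proteasome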
#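 assay system = human UCH37 enzyme supplied as purified proteasome complex | amount = proteasome at 0.15 nM in the dispensed enzyme solution | schedule = 30 min compound-proteasome preincubation then 25 min substrate reaction, room temperature | measured by = fluorescence, ex 355 nm, em 460 nm | benchmarks = no-proteasome wells (full inhibition) and compound-free wells (no inhibition)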
# NALP3 yeast inh: blocks the NALP3 inflammasome reconstituted in yeast; inhibition, % at 10 µM; Yeast reconstituted NLRP3/ASC/caspase-1, beta-gal luminescence, 24 h; 330,000 compounds, 0.39% hits;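 active means inhibition of 50% or more; inactive means inhibition below 50%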;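 further: plate controls were induced DMSO wells for no effect and uninduced yeast grown without galactose for full effect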
# ATG4B inhibitor: ATG4B (human) cysteine protease inhibition | Q9Y4P1 | ATG4B cleavage of LC3-PLA2, NBD-HPC fluorescence, 1 h | inhibition, % at 8.33 µM | 340,000 compounds, 0.51% hits | AID 504462; in the data active means inhibition above about 40%
# Target sequence (Q9Y4P1 whole entry, looked up): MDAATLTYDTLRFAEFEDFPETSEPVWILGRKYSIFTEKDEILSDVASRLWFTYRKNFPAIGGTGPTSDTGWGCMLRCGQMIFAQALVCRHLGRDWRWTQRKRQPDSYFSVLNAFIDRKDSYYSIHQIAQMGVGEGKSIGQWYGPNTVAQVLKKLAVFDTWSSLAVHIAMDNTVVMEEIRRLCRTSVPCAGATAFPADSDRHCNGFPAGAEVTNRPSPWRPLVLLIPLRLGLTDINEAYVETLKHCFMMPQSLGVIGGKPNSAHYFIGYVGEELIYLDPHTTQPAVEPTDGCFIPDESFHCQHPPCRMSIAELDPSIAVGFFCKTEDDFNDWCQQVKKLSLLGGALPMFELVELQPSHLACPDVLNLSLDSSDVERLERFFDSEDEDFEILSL
# ALR inh: inhibitors of human sulfhydryl oxidase ALR; P55789; purified ALR, DTT oxidation, H2O2 HRP-luminol luminescence; inhibition, % (concentration not given with the values); 290,000 compounds, 3.8% hits; AID 485317;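 active means mean replicate inhibition above about 79%, with every replicate also reaching it, limit read from the data; inconclusive means only one of the two criteria met; inactive means mean below limit and not every replicate reaching it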
# Target sequence (P55789 whole entry, looked up): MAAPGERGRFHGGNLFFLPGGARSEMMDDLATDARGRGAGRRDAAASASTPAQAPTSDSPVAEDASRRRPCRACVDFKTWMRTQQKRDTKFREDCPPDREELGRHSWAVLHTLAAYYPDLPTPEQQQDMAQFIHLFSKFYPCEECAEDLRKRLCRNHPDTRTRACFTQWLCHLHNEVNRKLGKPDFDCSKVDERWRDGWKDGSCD
# Calb FLC: C. albicans growth modulation with fluconazole; C. albicans CaCi-2 + fluconazole, Alamar Blue growth, 48 h; growth inhibition, % (test concentration not listed); 300,000 compounds, 0.57% hits; AID 1979;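 active means growth inhibition above about 58% in most replicates, limit read from the data, passing the limit was not always enough; inconclusive means exactly half the replicates above a set limit; inactive means most replicates below a set limit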;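 further: all wells also contain fluconazole at 8 µg/ml as a sub-toxic cotreatment; 0% = median of DMSO wells and 100% = median of geldanamycin control wells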
# NALP1 inh: inhibitors of NALP1 inflammasome in yeast; 280,000 compounds, 0.61% hits; S. cerevisiae NALP1/ASC/caspase-1 growth, X-gal OD620, 72 h; inhibition, % at 10 µM; AID 2071; in the data active means inhibition mostly above about 24%, no sharp cut-off; inactive means mostly below about 32%
# * hit, by the source's call; ? = inconclusive; . = no result shown.
SMILES,UCH37 DUB inh,NALP3 yeast inh,ATG4B inhibitor,ALR inh,Calb FLC,NALP1 inh
COC(=O)CSc1ccc(C#N)c(SCC(=O)OC)c1,2,-8,-3,99*,3,26
OC(COc1ccc(-c2ccccc2)cc1)CN1CCOCC1 (centres undefined),5,22,.,-1,-7,17
CCc1ccc(O)c(-c2cc(C(=O)Nc3cccnc3)[nH]n2)c1,4,-6,-8,.,0,.
Cc1ccc(C(=O)NCCc2nnc3ccc(SCC(=O)N4CCCC4)nn23)cc1,-1,6,-1,42,-3,-7
Cn1cc(CN2CCN(c3ccccc3)CC2)c2ccccc21,0,13,-2,42,17,26*
CC(C)N(C(=O)COC(=O)c1ccc(Cl)nc1)C(C)C,2,11,0,-4,0,6
C=CCn1c(=C2C(=O)N(CC)C(=S)N2c2ccccc2)sc(=C2SC(C)=C(C)N2CC)c1=O,5,.,.,.,.,.
COc1ccc2cc(C=NNC(=O)CSCc3ccc([N+](=O)[O-])cc3)c(Cl)nc2c1,1,.,.,.,.,.
COc1ccc2[nH]c(C(=O)O)c(NS(=O)(=O)c3ccc(C)c(C)c3)c2c1,-12,9,5,97*,.,-5
S=c1[nH]nc(-c2ccc(Cl)cc2Cl)n1-c1ccccc1,2,26,6,49,-7,8
O=C(CSc1nnnn1-c1ccccc1)Nc1ccc(N2CCOCC2)cc1,3,0,-7,8,45,-1
O=C(O)COc1ccccc1C=NNC(=O)CSc1nc2ccccc2c(=O)n1-c1ccccc1,1,.,.,.,.,.
O=C(CN1C(=O)NC2(CCCCC2)C1=O)Nc1ccc(N2CCCCC2)cc1,0,5,-3,93*,.,.
Oc1ccccc1C1=NCCNC(C(F)(F)F)=C1,10,7,2,27,14,7
CN(C)c1ccc(/C=C(/NC(=O)c2ccccc2)C(=O)NCCCn2ccnc2)cc1,8,2,0,99*,1,20
Brc1ccc(C=Nn2cnnc2)s1,5,.,.,.,.,.
Cc1nc(-c2ccc(NS(=O)(=O)c3ccccc3)cc2)cs1,2,6,-3,0,-9,-21
CC1=CC(C)(C)N(C(=O)c2ccc(F)cc2)c2cc3c(cc21)OCO3,4,14,-6,98*,65,28
COc1ccc(CCNC(=O)CC(C)=NNC(=O)c2ccc(Cl)cc2Cl)cc1OC,4,.,.,.,.,.
Cc1ccsc1C=NN=Cc1sccc1C,2,.,.,.,.,.
Cc1nn(-c2ccc(F)cc2)c(Cl)c1/C=C(\CCC(=O)O)c1nc2ccccc2s1,5,-8,16,7,44,2
CN(C)S(=O)(=O)c1ccc(C(=O)Nc2nnc(SCC(=O)NCC3CCCO3)s2)cc1 (centres undefined),8,10,7,94*,1,-2
CCN(CC)c1ccc(/C=C/C(=O)C2C(=O)C=C(C)OC2=O)cc1 (centres undefined),3,28,-1,99*,-12,1
CCOC(=O)C1CCCN(C(=O)Nc2c(-c3ccccc3)noc2C)C1 (centres undefined),7,10,9,-10,2,36*
Cc1ccc(S(=O)(=O)N2CCN(CC(=O)NN=Cc3ccc(C)o3)CC2)cc1,5,.,.,.,.,.
SMILES,UCH37 DUB inh,NALP3 yeast inh,ATG4B inhibitor,ALR inh,Calb FLC,NALP1 inh
Cn1c(O)c(C=Nc2ccc(N3CCOCC3)cc2)c(=O)n(C)c1=S,34*,.,-13,.,-7,1
Cc1ccc(S(=O)(=O)Nc2c(C(=O)O)[nH]c3ccccc23)c(C)c1,0,-4,-4,98*,.,12
CC1=NC(=O)C(N=Nc2ccccc2C(=O)O)N1c1ccccc1 (centres undefined),21*,26,24,.,40,5
O=C(NN=Cc1ccc(Br)o1)c1ccc2c(c1)OCCO2,6,.,.,.,.,.
Cc1csc(NC(=O)CSc2nc(=O)n(CCN(C)C)c3c2CCCC3)n1,4,6,-2,98*,2,.
Cc1ccccc1OCC(=O)NCC(=O)NN=Cc1cccc([N+](=O)[O-])c1,2,.,.,.,.,.
O=C(O)c1cccc(COc2ccc3c(c2)CCC3)c1,2,18,0,91*,8,11
CNC(=O)N(O)C1N(N=Cc2c(F)cccc2Cl)C(=S)SC1(C)C (centres undefined),6,.,.,.,.,.
O=C(N/N=C/c1ccc(O)cc1)c1csc2ccccc12,.,5,-10,98*,114*,9
Cc1ccc(NC2=C(Cl)C(=O)OC2OC(=O)c2ccco2)c(C)c1 (centres undefined),.,-2,-9,99*,-3,.
CCOc1cc(C=NNC(=O)Cc2ccc(C(F)(F)F)cc2[N+](=O)[O-])ccc1O,7,.,.,.,.,.
CCOC(=O)N1CCN(C(=O)CSCC(=O)Nc2nc(-c3ccc4c(c3)OCO4)cs2)CC1,-1,19,-7,99*,.,-9
O=C(CCc1ccccc1)N1CCN(c2ccc(F)cc2)CC1,4,4,-7,86*,-7,0
CC1CC(C)CN(S(=O)(=O)c2cccc3cccnc23)C1 (centres undefined),3,12,-2,92*,-5,16
COC(=O)CSc1nc2sc3c(c2c(=O)n1C1CCCCC1)CCN(C)C3,.,-5,.,92*,0,-3
NNS(=O)(=O)c1ccc2c(c1)Cc1cc(S(=O)(=O)NN)ccc1-2,4,4,3,99*,1,3
CCc1c(C(=O)NN=Cc2ccc(OCc3ccc(F)cc3)c(OC)c2)nnn1-c1nonc1N,-11,.,.,.,.,.
CCNc1nc(NCC)n2c(SCC(=O)Nc3ccc(F)cc3)nnc2n1,2,13,-1,11,-2,.
Oc1ccc(C=NNc2ccccc2)cc1,-1,.,.,.,.,.
Cc1ccc(C2=NN(C(=O)CCl)C(c3cccs3)C2)o1 (centres undefined),3,25,19,98*,13,32
CCOc1cccc(/C=N/NC(=O)c2ccc3c(c2)OCCO3)c1O,.,13,-17,90*,1,-12
CC1(C)CN=c2s/c(=C\c3ccc(Cl)cc3)c(=O)n2C1,.,34,5,97*,6,14
S=c1[nH]nc(COc2ccccc2)n1N=Cc1ccncc1,4,.,.,.,.,.
CCN(CC)c1ccc(/C=N/Nc2nc(C)cc(C)n2)cc1,.,17,-8,98*,-2,.
O=[N+]([O-])c1ccc(NN=Cc2ccc[nH]2)cc1,0,.,.,.,.,.
CCOC(=O)c1ccccc1OC(=O)CS(=O)c1ccccc1[N+](=O)[O-] (centres undefined),3,5,8,-48,20,6
Cc1c(NC(=O)OC(C)C)sc(=S)n1C,6,9,7,98*,2,9
COc1cccc(NC(=O)CSc2nc(=O)n(CCN(C)C)c3c2CCCC3)c1,2,5,-5,97*,-4,.
C/C(=N\Nc1cccc(Cl)c1)c1ccncc1,.,0,-1,99*,-34,28
